Assay results as given in PubChem BioAssay AID540339 (Broad Institute, 2011).
Activity calls are given as the source filed them.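 Rule for the calls: active = compounds that lower cell viability signal with a fitted half-maximal concentration within ten times the top tested dose; inconclusive = flat curve inhibiting 30 to 70%, or an unreliable fit; inactive = the rest.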

system: not listed separately; assay: growth inhibition of MALME3 cells – cell-based, CellTiter-Glo, dry powder samples, orthogonal assay for MITF inhibitor project, dose response (AID 540339); settings: MALME3 melanoma viability, CellTiter-Glo luminescence, 24 h; at 35 µM (top of the series)
Summary of the method: (§1)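 Material: MALME3 melanoma cells. Medium: IMDM with 10% FBS, without phenol red. Dosing: compound dose-response series delivered by pin transfer. Schedule: 24 h compound treatment at 37 °C. Technique: CellTiter-Glo luminescence reporting cellular ATP.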

Compound	activity change, negative = inhibition
CC1CCCCC1NC(=O)/C(C#N)=C/C=C/c1ccccc1[N+](=O)[O-] (stereo unspecified)	2.17% (inactive)

system: MALME3 melanoma viability, CellTiter-Glo luminescence, 24 h; assay: as above; settings: not given
Summary of the method: as §1

Compound	AC50
CCN1CCCC1CNC(=O)c1ccc2c(c1)NC(=O)/C(=C\c1ccc(C)cc1)S2 (stereo unspecified)	20 µM
COc1ccc(S(=O)(=O)N(C(C)=O)c2ccc(OC(C)=O)c3ccccc23)cc1[N+](=O)[O-]	4.21 µM
O=C(Nc1ccc(N2CCN(C(=O)c3ccccc3)CC2)cc1)c1ccc([N+](=O)[O-])o1	16.7 µM
CCN1c2ccccc2NC2N=C(OC)C(c3ccccc3)C21 (stereo unspecified)	7.91 µM
COc1cc2c(cc1OC)C(c1ccccc1)N(C(=O)CCl)CC2 (stereo unspecified)	18 µM
CC1CN(C(=O)CCC(=O)NCCCN2CCC(Cc3ccccc3)CC2)c2cc(Cl)ccc2O1 (stereo unspecified)	29.9 µM
CCN1CCN(C2=C(NS(=O)(=O)c3ccc(Br)cc3)C(=O)c3ccccc3C2=O)CC1	17.7 µM
Cc1[nH]c2ccccc2c1C(=O)CCl	31.8 µM
Cc1ccc(C(=O)N/N=C/c2ccc([N+](=O)[O-])s2)cc1	14.8 µM
O=C(CNc1cccc2ccccc12)N/N=C/c1ccc([N+](=O)[O-])o1	20 µM
O=c1c(Cl)c2oc3ccccc3nc-2c2ccccc12	18.2 µM
O=C(COc1ccccc1)N/N=C/c1ccc([N+](=O)[O-])o1	19.1 µM
CN(C)CCCNC(=O)/C(=C\c1ccc(-c2ccc(Br)cc2)o1)NC(=O)c1ccccc1	17.4 µM
COc1cc(/C=N/NC(N)=O)c(Br)cc1OCC(=O)Nc1ccccc1C	32.8 µM
CC1CCN(CC(CS(=O)(=O)c2ccc([N+](=O)[O-])cc2)N2CCC(C)CC2)CC1 (stereo unspecified)	18.6 µM
CC1=NNC(=O)/C1=C\c1cn(-c2ccccc2)nc1-c1ccc(F)cc1	36.5 µM
C=CCNC1=C(Cl)C(=O)c2ccccc2C1=O	8.93 µM
CC(C)C(CCNC1CCN(C)CC1)c1ccc(Cl)cc1 (stereo unspecified)	4.04 µM
CCN(CC)CCNC(=O)c1c(C)n(-c2ccccc2)c2cc(Br)c(OC)cc12	34.1 µM
Cc1nc2ccccc2n1/N=C/c1ccc([N+](=O)[O-])s1	10.3 µM
Cc1ccc(C(C)C)c(OCc2nn(CC(=O)c3ccc(Cl)cc3)c3[n+]2CCCCC3)c1	23.1 µM
O=C(Cn1ncc(Cl)c(Cl)c1=O)N1CCc2ccccc21	5.07 µM
N=c1n(CCN2CCCC2)c2ccccc2n1CC(O)c1ccc(Cl)c(Cl)c1 (stereo unspecified)	18.6 µM
O=C(Nc1ccc(-c2nc3ncccc3o2)cc1)c1ccc([N+](=O)[O-])o1	14.5 µM
CC1(C)CC(NC(=O)c2ccc(Cl)c(S(=O)(=O)N(Cc3ccccc3)c3ccccc3)c2)CC(C)(C)N1	17.4 µM
